Assay results from ChEMBL document CHEMBL4049443, “Discovery of 2-[[2-Ethyl-6-[4-[2-(3-hydroxyazetidin-1-yl)-2-oxoethyl]piperazin-1-yl]-8-methylimidazo[1,2-a]pyridin-3-yl]methylamino]-4-(4-fluorophenyl)thiazole-5-carbonitrile (GLPG1690), a First-in-Class Autotaxin Inhibitor Undergoing Clinical Evaluation for the Treatment of Idiopathic Pulmonary …” (J Med Chem, 2017).
The source made the active and inactive calls. No cut-off for these calls is given here.

Tests used:
[1] = Tmax in C57BL/6Rj mouse at 3 mg/kg administered as single dose via oral gavage up to 24 hrs by LC-MS/MS analysis; assay type: ADME, organism-based; settings: in vivo
Procedure, shortened: (§1)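 Female C57BL/6Rj mice, 4−5 weeks old, fasted, given one oral gavage in PEG 200/MC 0.5% (25/75 v/v) at 0.3, 1 or 3 mg/mL. Intracardiac blood under isoflurane at 1, 3, 6 and 24 h into Li-heparin; n = 3 per time point. Methanol precipitation, LC−MS/MS against an eight-level calibration curve (LLOQ 4 ng/mL).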

[2] = Cmax in C57BL/6Rj mouse at 10 mg/kg administered as single dose via oral gavage up to 24 hrs by LC-MS/MS analysis; assay type: ADME, organism-based; parameters: dose 10 mg/kg, route oral; settings: in vivo; procedure, shortened: as §1
Mus musculus [3] = assay: Dose normalized Cmax in C57BL/6Rj mouse at 10 mg/kg administered as single dose via oral gavage up to 24 hrs by LC-MS/MS analysis; assay type: ADME, organism-based; settings: in vivo; procedure, shortened: as §1
[4] = AUC (0 to 24 hrs) in C57BL/6Rj mouse at 10 mg/kg administered as single dose via oral gavage by LC-MS/MS analysis; assay type: ADME, organism-based; parameters: dose 10 mg/kg, time < 24 hr, route oral; settings: in vivo; procedure, shortened: as §1
Mus musculus [5] = assay: Dose normalized AUC (0 to 24 hrs) in C57BL/6Rj mouse at 10 mg/kg administered as single dose via oral gavage by LC-MS/MS analysis; assay type: ADME, organism-based; settings: in vivo; procedure, shortened: as §1
[6] = Tmax in C57BL/6Rj mouse at 10 mg/kg administered as single dose via oral gavage up to 24 hrs by LC-MS/MS analysis; assay type: ADME, organism-based; settings: in vivo; procedure, shortened: as §1
[7] = Plasma concentration C57BL/6Rj mouse at 10 mg/kg administered as single dose via oral gavage after 24 hrs by LC-MS/MS analysis; assay type: ADME, organism-based; procedure, shortened: as §1
[8] = Apparent terminal half life in C57BL/6Rj mouse at 10 mg/kg administered as single dose via oral gavage up to 24 hrs by LC-MS/MS analysis; assay type: ADME, organism-based; settings: in vivo, read-out: betat1/2(app) (converted); procedure, shortened: as §1
[9] = Cmax in C57BL/6Rj mouse at 30 mg/kg administered as single dose via oral gavage up to 24 hrs by LC-MS/MS analysis; assay type: ADME, organism-based; parameters: dose 30 mg/kg, route oral; settings: in vivo; procedure, shortened: as §1
Mus musculus [10] = assay: Dose normalized Cmax in C57BL/6Rj mouse at 30 mg/kg administered as single dose via oral gavage up to 24 hrs by LC-MS/MS analysis; assay type: ADME, organism-based; settings: in vivo; procedure, shortened: as §1
[11] = Tmax in C57BL/6Rj mouse at 30 mg/kg administered as single dose via oral gavage up to 24 hrs by LC-MS/MS analysis; assay type: ADME, organism-based; settings: in vivo
Procedure, shortened: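 Female C57BL/6Rj mice, 4−5 weeks old, given one oral gavage in PEG 200/MC 0.5% (25/75, v/v) at 3 mg/mL; fasted. Intracardiac blood under isoflurane at 1, 3, 6 and 24 h, Li-heparin. Methanol precipitation, LC−MS/MS against eight-level calibration, LLOQ 4 ng/mL. Plasma levels averaged over three mice; noncompartmental analysis for tmax.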

[12] = AUC (0 to 24 hrs) in C57BL/6Rj mouse at 30 mg/kg administered as single dose via oral gavage by LC-MS/MS analysis; assay type: ADME, organism-based; parameters: dose 30 mg/kg, time < 24 hr, route oral; settings: in vivo; procedure, shortened: as §1
Mus musculus [13] = assay: Dose normalized AUC (0 to 24 hrs) in C57BL/6Rj mouse at 30 mg/kg administered as single dose via oral gavage by LC-MS/MS analysis; assay type: ADME, organism-based; settings: in vivo; procedure, shortened: as §1
[14] = Plasma concentration in C57BL/6Rj mouse at 30 mg/kg administered as single dose via oral gavage after 24 hrs by LC-MS/MS analysis; assay type: ADME, organism-based; procedure, shortened: as §1
[15] = Apparent terminal half life in C57BL/6Rj mouse at 30 mg/kg administered as single dose via oral gavage up to 24 hrs by LC-MS/MS analysis; assay type: ADME, organism-based; settings: in vivo, read-out: betat1/2(app) (converted); procedure, shortened: as §1
Mus musculus [16] = assay: Anti-fibrotic activity in BML-induced pulmonary fibrosis C57BL/6 mouse model assessed as reduction in fibrotic thickening of aveolar/bronchial walls at 10 to 30 mg/kg, po administered bid with 7.5 hrs interval between 2 doses for 21 days relative to control; assay type: functional, organism-based
Procedure, shortened: (§2)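 Male C57Bl/6 mice, 11 weeks at delivery, anesthetized and given intranasal bleomycin 30 μg/50 μL; PBS controls. Oral dosing twice daily, 7.5 h apart, 10 mL/kg, from challenge day for 21 days: test agent in PEG 200/0.5% MC, pirfenidone in 0.5% CMC, vehicle controls; 14−24 mice per group. Lungs stained by Mallory method, scored 1–5 (Matsuse-modified Ashcroft) as mean of 10 low-power fields; group median, Mann−Whitney.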

Mus musculus [17] = assay: Anti-fibrotic activity in BML-induced pulmonary fibrosis C57BL/6 mouse model assessed as lung weight at 10 to 30 mg/kg, po administered bid with 7.5 hrs interval between 2 doses for 21 days relative to control; assay type: functional, organism-based
Mus musculus [18] = assay: Anti-fibrotic activity in BML-induced pulmonary fibrosis C57BL/6 mouse model assessed as reduction in […] 18:2 content in BALF at 30 mg/kg, po administered bid with 7.5 hrs interval between 2 doses for 21 days measured 2 hrs post last dose on day 21 by LC-MS/MS analysis relative to control; assay type: functional, organism-based
Procedure, shortened: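 BLM model as above (intranasal 30 μg/50 μL, 21 days oral twice-daily dosing in PEG 200/0.5% MC), satellite groups. Bronchoalveolar lavage with two 0.5 mL ice-cold saline instillations, 2 h after a 30 mg/kg dose. LPA 18:2 by LC−MS/MS; PBS n = 9, BLM-vehicle n = 6, treated n = 7; mean ± SEM, one-way ANOVA with Dunnett's test.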

Mus musculus [19] = assay: Time at which plasma concentration reach in vitro mouse plasma IC50 in C57BL/6Rj mouse at 3 mg/kg, po administered as single dose via gavage
Mus musculus [20] = assay: In vivo inhibition of ATX in C57BL/6Rj mouse assessed as time for maximum reduction in LPA 18:2 at 10 mg/kg administered as single dose via oral gavage by LC-MS/MS analysis; assay type: functional
Procedure, shortened: (§3)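 Same single-gavage mouse study (female C57BL/6Rj, PEG 200/MC 0.5% vehicle, n = 3, bled predose and at 1, 3, 6, 24 h); vehicle control group. Plasma (10 μL) precipitated with methanol containing LPA 17:0 internal standard. LPA 18:2 read by LC−MS/MS as peak-area ratio to LPA 17:0. % reduction = 100 − (LPA at time t / mean vehicle LPA at time t × 100).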

Mus musculus [21] = assay: In vivo inhibition of ATX in C57BL/6Rj mouse assessed as time for maximum reduction in LPA 18:2 at 30 mg/kg administered as single dose via oral gavage by LC-MS/MS analysis; assay type: functional; procedure, shortened: as §3
Mus musculus [22] = assay: Anti-fibrotic activity in BML-induced pulmonary fibrosis C57BL/6 mouse model assessed as reduction in fibrosis with damage of pulmonary structure at 10 to 30 mg/kg, po administered bid with 7.5 hrs interval between 2 doses for 21 days relative to control; assay type: functional, organism-based; procedure, shortened: as §2
Mus musculus [23] = assay: Anti-fibrotic activity in BML-induced pulmonary fibrosis C57BL/6 mouse model assessed as reduction in fibrous area with severe distortion of lung structure at 10 to 30 mg/kg, po administered bid with 7.5 hrs interval between 2 doses for 21 days relative to control; assay type: functional, organism-based; procedure, shortened: as §2

With `CCc1nc2c(C)cc(N3CCN(CC(=O)N4CC(O)C4)CC3)cn2c1N(C)c1nc(-c2ccc(F)cc2)c(C#N)s1` [ZIRITAXESTAT] the Tmax [1] was 3 h, the Cmax [2] was 4360 ng/mL and the Cmax/dose (Mus musculus [3]) was 436 ng/mL/(mg/kg). The AUC(0-t) at 24 h [4] was 20800 ng·h/mL, the AUC/dose (Mus musculus [5]) was 2079 ng·h/mL/mg/kg and the Tmax [6] was 1 h. The concentration at 24 h [7] was 4 ng/mL, the half-life [8] was 2.22 h and the Cmax [9] was 21400 ng/mL. The Cmax/dose (Mus musculus [10]) was 712 ng/mL/(mg/kg), the Tmax [11] was 1 h and the AUC(0-t) at 24 h [12] was 101000 ng·h/mL. For the same compound, the AUC/dose (Mus musculus [13]) was 3374 ng·h/mL/mg/kg, the concentration at 24 h [14] was 295 ng/mL and the half-life [15] was 3.79 h. For the same compound, the Activity (Mus musculus [16]) was “Active”, the Activity (Mus musculus [17]) was “Active” and the Activity (Mus musculus [18]) was “Active”. It also gave a Time (Mus musculus [19]) of 6 h, a Time (Mus musculus [20]) of 3 h and a Time (Mus musculus [21]) of 3 h. The Activity (Mus musculus [22]) was “Active” and the Activity (Mus musculus [23]) was “Active”.
